Like-named read-outs stand apart in the source and are kept apart here. Each block holds one compound with its values, some of them ahead of it.
Columns and labels:
NIH3T3 cells [1] = assay: CCK8 anti-proliferative assay, mouse fibroblast cell line; format: cell-based; details: for IC50: CCK8; for inhibition at 500 µM: NIH3T3, read-out: Inhibition% @ 0.5 mM; for inhibition at 1000 µM: NIH3T3, read-out: Inhibition% @ 1 mM; for proliferation (fixed cell morphology): NHI3T3, 0.050 mM for 24 h
Outline: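 NIH3T3 cells in F12K/DMEM with 10% heat-inactivated FBS and penicillin/streptomycin. Log-phase cells seeded at 5 × 10^3 cells/well for 24 h, then exposed to a range of test-compound concentrations for 72 h. Single-point inhibition taken at 1 mM and 0.5 mM. CCK8 added for 1–4 h; absorbance read at 450 nm. IC50 by curve fitting; mean (±SD) of ≥3 independent determinations.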

NIH3T3 cells [2] = details: pirfenidone, reported in the literature; cited from earlier work
[3] = clinical trials, after administration of pirfenidone; cited from earlier work
HFL1 = assay: CCK8 antiproliferative assay, human fibroblast cell line; format: cell-based; details: for proliferation (fixed cell morphology): HFL1, 0.050 mM for 24 h; for IC50: Homo sapiens, HFL1
Outline: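 HFL1 human fibroblasts grown in F12K/DMEM with 10% heat-inactivated FBS and penicillin/streptomycin. Cells treated with test compound for 48 h, and viability read by CCK8 absorbance at 450 nm. Curve fitting gave IC50. For morphology, cells were treated for 24 h, fixed, and imaged by light microscopy with a 10× objective.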

E-cadherin = assay: Immunofluorescence, E-cadherin expression; format: cell-based, mouse; details: NHI3T3 cells, TGF-β1 (10 ng mL^−1) and 9d (50 μM)
KM mice = assay: Acute toxicity experiment and histopathologic examination; format: in vivo; details: caudal vein injection, 100/150/300 mg kg^−1
NHI3T3 cells = assay: Transwell / cell migration assay; format: cell-based, mouse
Solubility in water = format: physicochemical; details: compared with 11a and 11b
α-SMA = assay: Immunofluorescence, α-SMA expression; format: cell-based, mouse; details: NHI3T3 cells, TGF-β1 (10 ng mL^−1) and 9d (50 μM)
Outline: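 NIH3T3 cells grown on coverslips and co-treated with TGF-β1 (10 ng mL−1) and test compound (50 μM) for 24 h. Fixed in 4% paraformaldehyde, then incubated with primary anti-α-SMA overnight at 4 °C. Detected with FITC-conjugated anti-rabbit IgG; nuclei stained with DAPI. Imaged by confocal microscopy; two technical replicates, three biological repeats.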

[4] = Mus musculus, NIH3T3, NIH3T3 cells, averages ±SD of at least three determinations
[5] = Mus musculus, NIH3T3, NIH3T3 cells

Compound: CN1CCN(CC(=O)Nc2ccc(-n3cc(C(F)(F)F)ccc3=O)cc2)CC1 [Compound 5a, 2-(4-Methylpiperazin-1-yl)-N-(4-(2-oxo-5-(trifluoromethyl)pyridin-1(2H)-yl)phenyl)acetamide]
IC50 (NIH3T3 cells [1]; [4]): 341 ± 7.3 µM
inhibition at 500 µM (NIH3T3 cells [1]; Mus musculus): 51.8%
inhibition at 1000 µM (NIH3T3 cells [1]; Mus musculus): 62.4%

Compound: Cc1ccc(=O)n(-c2ccc(NC(=O)[C@@H](C)N(C)C)cc2)c1 [Compound 5c, (R)-2-(Dimethylamino)-N-(4-(5-methyl-2-oxopyridin-1(2H)-yl)phenyl)propanamide]
IC50 (NIH3T3 cells [1]; [5]): 490 µM
IC50 (NIH3T3 cells [1]; [4]): 490.2 ± 2.7 µM
inhibition at 500 µM (NIH3T3 cells [1]; Mus musculus): 26.8%
inhibition at 1000 µM (NIH3T3 cells [1]; Mus musculus): 52.9%

Compound: CN(C)CC(=O)Nc1ccc(-n2cc(C(F)(F)F)ccc2=O)cc1 [Compound 5b, 2-(Dimethylamino)-N-(4-(2-oxo-5-(trifluoromethyl)pyridin-1(2H)-yl)phenyl)acetamide]
IC50 (NIH3T3 cells [1]; [4]): > 500 µM
inhibition at 500 µM (NIH3T3 cells [1]; Mus musculus): 34.2%
inhibition at 1000 µM (NIH3T3 cells [1]; Mus musculus): 45.8%

Compound: CC(=O)Nc1ccc(Cn2cc(C)ccc2=O)cc1 [Compound 9c, N-(4-((5-Methyl-2-oxopyridin-1(2H)-yl)methyl)phenyl)acetamide]
IC50 (NIH3T3 cells [1]; [4]): 113 ± 1.9 µM
inhibition at 500 µM (NIH3T3 cells [1]; Mus musculus): 72.5%
inhibition at 1000 µM (NIH3T3 cells [1]; Mus musculus): 89%

Compound: CC(=O)Nc1ccc(Cn2cc(C(F)(F)F)ccc2=O)cc1 [Compound 9a, N-(4-((2-oxo-5-(Trifluoromethyl)pyridin-1(2H)-yl)methyl)phenyl)acetamide]
IC50 (NIH3T3 cells [1]; [4]): 132 ± 2.3 µM
inhibition at 500 µM (NIH3T3 cells [1]; Mus musculus): 68.4%
inhibition at 1000 µM (NIH3T3 cells [1]; Mus musculus): 86.2%

Compound: Cc1ccc(=O)n(-c2ccccc2)c1 [pirfenidone, 5-methyl-1-phenyl-2[1H]-pyridone, reference compound]
IC50 (NIH3T3 cells [2]): 2750 µM
IC50 (NIH3T3 cells [1]; [4]): > 1000 µM
inhibition at 500 µM (NIH3T3 cells [1]; Mus musculus): 17.9%
inhibition at 1000 µM (NIH3T3 cells [1]; Mus musculus): 35.7%
incidence of photo-sensitivity [3]: 51.7%

Compound: CN(C)CC(=O)Nc1ccc(Cn2cc(C(F)(F)F)ccc2=O)cc1 [Compound 10d, 2-(Dimethylamino)-N-(4-((2-oxo-5-(trifluoromethyl)pyridin-1(2H)-yl)methyl)phenyl)acetamide]
IC50 (NIH3T3 cells [1]; [4]): 273.1 ± 1.5 µM
inhibition at 500 µM (NIH3T3 cells [1]; Mus musculus): 52.4%
inhibition at 1000 µM (NIH3T3 cells [1]; Mus musculus): 71.3%

Compound: CC(=O)N(C(C)=O)c1ccc(Cn2cc(C)ccc2=O)cc1 [Compound 9d, N-Acetyl-N-(4-((5-methyl-2-oxopyridin-1(2H)-yl)methyl)phenyl)acetamide]
proliferation (fixed cell morphology) (HFL1): effectively inhibited
IC50 (HFL1): 35 µM
expression of E-cadherin (E-cadherin): reversed after 9d treatment, higher than the control group
histopathology (H&E) of liver, kidney, heart, spleen (KM mice): no pathological abnormalities such as inflammation, injury and necrosis
IC50 (NIH3T3 cells [1]; [5]): 69 µM
IC50 (NIH3T3 cells [1]; [4]): 69.1 ± 2.7 µM
inhibition at 500 µM (NIH3T3 cells [1]; Mus musculus): 88.4%
inhibition at 1000 µM (NIH3T3 cells [1]; Mus musculus): 98.7%
proliferation (fixed cell morphology) (NIH3T3 cells [1]): effectively inhibited
times the anti-fibrosis activity of pirfenidone (NIH3T3 cells [1]; relative to pirfenidone IC50 2.75 mM): more than 40 times
3T3 cell migration (transwell) (NHI3T3 cells; 9d 50 μM): markedly inhibited
cell migration OD value (NHI3T3 cells; 9d + TGF-β1, OD value of the control is 1.0, TGF-β1 alone about 1.7): about 0.8
cell migration OD value (NHI3T3 cells; 9d alone, 50 μM, OD value of the control is 1.0): about 0.35
solubility in water (Solubility in water): good solubility in water
expression of α-SMA (α-SMA): decreased

solubility in water (Solubility in water): good solubility in water
Compound: CC(=O)N(C(C)=O)c1ccc(Cn2cc(C(F)(F)F)ccc2=O)cc1 [Compound 9b, N-Acetyl-N-(4-((2-oxo-5-(trifluoromethyl)pyridin-1(2H)-yl)methyl)phenyl)acetamide]
proliferation (fixed cell morphology) (HFL1): effectively inhibited
IC50 (HFL1): 48 µM
IC50 (NIH3T3 cells [1]; [5]): 87 µM
IC50 (NIH3T3 cells [1]; [4]): 87.5 ± 0.7 µM
inhibition at 500 µM (NIH3T3 cells [1]; Mus musculus): 80.6%
inhibition at 1000 µM (NIH3T3 cells [1]; Mus musculus): 90.5%
proliferation (fixed cell morphology) (NIH3T3 cells [1]): effectively inhibited

Compound: CC(=O)N(C)c1ccc(Cn2cc(C(F)(F)F)ccc2=O)cc1 [Compound 11a, N-Methyl-N-(4-((2-oxo-5-(trifluoromethyl)pyridin-1(2H)-yl)methyl)phenyl)acetamide]
IC50 (NIH3T3 cells [1]; [4]): 146 ± 5.5 µM
inhibition at 500 µM (NIH3T3 cells [1]; Mus musculus): 67.9%
inhibition at 1000 µM (NIH3T3 cells [1]; Mus musculus): 78.5%

Compound: CC(=O)Nc1ccc(-n2cc(C(F)(F)F)ccc2=O)cc1 [Compound 4a, N-(4-(2-oxo-5-(Trifluoromethyl)pyridin-1(2H)-yl)phenyl)acetamide]
IC50 (NIH3T3 cells [1]; [4]): > 1000 µM
inhibition at 500 µM (NIH3T3 cells [1]; Mus musculus): 10.4%
inhibition at 1000 µM (NIH3T3 cells [1]; Mus musculus): 32.6%

Compound: CC(=O)N(C)c1ccc(Cn2cc(C)ccc2=O)cc1 [Compound 11b, N-Methyl-N-(4-((5-methyl-2-oxopyridin-1(2H)-yl)methyl)phenyl)acetamide]
IC50 (NIH3T3 cells [1]; [4]): 140 ± 9.8 µM
inhibition at 500 µM (NIH3T3 cells [1]; Mus musculus): 66.7%
inhibition at 1000 µM (NIH3T3 cells [1]; Mus musculus): 79.4%

Compound: CC(=O)Nc1ccc(-n2cc(C)ccc2=O)cc1 [Compound 4b, N-(4-(5-Methyl-2-oxopyridin-1(2H)-yl)phenyl)acetamide]
IC50 (NIH3T3 cells [1]; [4]): > 1000 µM
inhibition at 500 µM (NIH3T3 cells [1]; Mus musculus): 1.3%
inhibition at 1000 µM (NIH3T3 cells [1]; Mus musculus): 25.7%

Compound: TGF-β1: recombinant TGF-β1, key fibrogenic factor used to induce epithelial–mesenchymal transition and cell migration [reference compound]
cell migration OD value (NHI3T3 cells; TGF-β1 alone, OD value of the control is 1.0): about 1.7

Compound: CN1CCN(CC(=O)Nc2ccc(Cn3cc(C(F)(F)F)ccc3=O)cc2)CC1 [Compound 10a, 2-(4-Methylpiperazin-1-yl)-N-(4-((2-oxo-5-(trifluoromethyl)pyridin-1(2H)-yl)methyl)phenyl)acetamide]
IC50 (NIH3T3 cells [1]; [4]): 246.3 ± 1.8 µM
inhibition at 500 µM (NIH3T3 cells [1]; Mus musculus): 66.5%
inhibition at 1000 µM (NIH3T3 cells [1]; Mus musculus): 87.7%

Compound: 1-Benzyl-5-(trifluoromethyl)pyridin-2(1H)-one [Compound 7a]
Inhibition% @ 0.5 mM (NIH3T3 cells [1]; NIH3T3 cells, CCK8, 0.5 mM): 20.58%
Inhibition% @ 1 mM (NIH3T3 cells [1]; NIH3T3 cells, CCK8, 1 mM): 40.95%
IC50 (NIH3T3 cells [1]; NIH3T3 cells, averages ±SD of at least three determinations): > 500 µM
